Assay outcomes (PubChem BioAssay)
ASAP1 GAP inh = ASAP1 ArfGAP inhibition. 360,000 compounds, 0.19% hits. inhibition, % at 16.5 µM. ASAP1-stimulated ARF1 GTP hydrolysis, GDP FP detection. Q9ULH1; in the data active means inhibition above about 25%
Target sequence (Q9ULH1 325-724 limits assumed): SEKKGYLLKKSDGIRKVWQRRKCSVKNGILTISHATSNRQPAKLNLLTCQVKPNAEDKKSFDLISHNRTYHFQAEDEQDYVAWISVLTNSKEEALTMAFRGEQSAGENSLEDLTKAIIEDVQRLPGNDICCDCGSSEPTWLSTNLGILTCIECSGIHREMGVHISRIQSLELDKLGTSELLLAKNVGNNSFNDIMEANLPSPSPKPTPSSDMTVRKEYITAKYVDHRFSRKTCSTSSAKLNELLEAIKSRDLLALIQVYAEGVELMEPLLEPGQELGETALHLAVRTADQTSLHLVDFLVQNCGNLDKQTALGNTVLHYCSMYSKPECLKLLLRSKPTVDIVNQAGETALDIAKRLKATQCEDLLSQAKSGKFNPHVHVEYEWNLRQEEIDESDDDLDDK
Cardio protect = modulators protecting cardiomyocytes from myocardial damage; 360,000 compounds, 0.63% hits; protection from H2O2 cell death, % at 20 µM; H9c2 cardiomyocytes, H2O2 injury protection, ATPLite, 2 h;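 active means compounds giving at least 50% protection of heart cells from peroxide-induced death in the single-dose screen, raw or plate-pattern-corrected value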
ARFGAP1 inh = inhibits rat ARF GTPase activating protein 1; Q62848; Arfgap1-stimulated ARF1 GTP hydrolysis, GDP FP detection; inhibition, % at 16.5 µM; 360,000 compounds, 0.26% hits; AID 651572;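 active means inhibition above a per-plate limit, mean inhibition of low control wells plus 3 SD, cut at about 25% in these data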
Target sequence (Q62848 1-136 limits assumed): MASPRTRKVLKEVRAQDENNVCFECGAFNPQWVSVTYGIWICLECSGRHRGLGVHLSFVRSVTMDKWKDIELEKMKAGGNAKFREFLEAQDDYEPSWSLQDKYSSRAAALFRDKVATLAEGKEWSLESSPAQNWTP
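System: truncated rat Arfgap1 GAP domain / Medium: HEPES-based buffer, pH 7.5 / Also added: N-terminally truncated human ARF1-GTP substrate / Incubation: enzyme reaction 120 min at 25 °C after 20 min preincubation / Measured by: FP of antibody-bound GDP Alexa 633 tracer, ex 620/em 688 nm / Replicates: singlicate, each compound tested once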
Neddylation inh = inhibitors of human cullin neddylation; 360,000 compounds, 0.58% hits; AID 651699; TR-FRET cullin neddylation, biochemical; inhibition, % at 25 µM; P61081+Q13564; in the data active means inhibition above about 36%
Hits are given with their value; 0 = inactive; - = not tested or not shown; + = active, no number. Shown are actives, neighbours in structure and some others; about 1.6% of the full set was active somewhere.

SMILES	ASAP1 GAP inh	Cardio protect	ARFGAP1 inh	Neddylation inh
CN(CC(=O)Nc1cccc(F)c1)C(=O)CCc1nc2ccccc2c(=O)[nH]1	0	65.4	0	0
Cn1c(=O)c2c(nc(SCC(=O)c3cccs3)n2Cc2ccc(F)cc2)n(C)c1=O	0	0	0	0
COc1ccc(NC(=O)c2cc(-c3ccc(OC)c(OC)c3)nc3ccccc23)c(OC)c1	0	66	0	0
CC(C)c1[nH]nc2c1C(c1ccc(Br)cc1)NC2=O (stereo not drawn)	0	-	0	-
O=C(NS(=O)(=O)c1cccc(F)c1)[C@H]1O[C@@H](n2ccc(=O)[nH]c2=O)[C@H](O)[C@@H]1O	0	-	0	-
O=C(O)c1ccc2c(=O)n3c(nc2c1)/C(=C/c1ccc(Cl)c(Cl)c1)CC3	0	0	0	-
COC(=O)c1ccccc1S(=O)(=O)NC(=O)[C@H]1O[C@@H](n2ccc(=O)[nH]c2=O)[C@H](O)[C@@H]1O	0	-	0	-
Cc1ccccc1C(=O)N1CCN(C(=O)C(=O)c2cccc(C(F)(F)F)c2)CC1	0	-	0	-
CC1CCCCC1NC(=O)CN1c2cccc3cccc(c23)S1(=O)=O (stereo not drawn)	0	0	0	44
COc1ccc(CCn2c(=O)c3cccnc3n(Cc3ccc([N+](=O)[O-])cc3)c2=O)cc1OC	0	56	0	0
COc1cccc(/C=N/Nc2nc(Nc3ccc([N+](=O)[O-])cc3)nc(N3CCCC3)n2)c1O	0	0	0	0
COc1cccc(CNC(=O)[C@H]2CCCN2C(=O)[C@H]2CCCN2C(=O)OC(C)(C)C)c1	0	-	0	-
Cc1ccc(-c2csc(N3CCN(CCCn4c(-c5ccncc5)nc5ccccc54)CC3)n2)cc1	0	0	0	0
CCc1c(C)nc2cc(-c3cc(OC)cc(OC)c3)nn2c1N1CCN(CCN2CCOCC2)CC1	0	91	0	0
COc1ccc(/C=C/C(=O)NCCN2CCOCC2)cc1OC	0	0	0	0
O=C(c1cnn2c(C(F)(F)F)cc(-c3cccs3)nc12)N1CCCC1	0	0	0	44.4
CCOC(=O)COc1ccc2c3c(c(=O)oc2c1)CCCC3	0	55	0	0
Cc1cccc(NC(=O)c2nc[nH]c2C(=O)NCCCCNC(=O)c2[nH]cnc2C(=O)Nc2cccc(C)c2)c1	0	56	0	-
O=C(COC(=O)c1ccc([N+](=O)[O-])o1)Nc1ccc(N2CCOCC2)cc1	0	52	0	0
CCOC(=O)Cc1csc(NC(=O)NC2(C(F)(F)F)Oc3ccc(Cl)cc3O2)n1 (stereo not drawn)	0	62	0	0
Cc1[nH]n2c(=O)cc(C(C)(C)C)nc2c1-c1ccccc1	0	53	0	-
O=C(N/N=C/c1ccncc1)c1cc2c(ccc3ccccc32)o1	0	0	0	0
Cc1cc(=O)oc2cc(OCC(=O)NCCCn3ccnc3)ccc12	0	0	0	0
CC(C)(C)NC(=O)CSc1nc2ccc(Nc3nc(N4CCOCC4)nc(N4CCOCC4)n3)cc2s1	0	91	0	0
CC1Cc2ccccc2N1C(=O)CSc1nc2c(c(=O)n(C)c(=O)n2C)n1Cc1ccc(F)cc1 (stereo not drawn)	0	50	0	0
SMILES	ASAP1 GAP inh	Cardio protect	ARFGAP1 inh	Neddylation inh
CC(C)(C)c1ccc(CC(=O)N2CCC2(C)C(=O)NS(=O)(=O)c2ccc(F)cc2F)cc1 (stereo not drawn)	0	0	0	0
CCOCCn1ccc2c(OCC(=O)Nc3cc(OC)ccc3OC)cccc2c1=O	0	53	0	0
c1ccc(Oc2ncnc3oc(-c4ccccc4)cc23)cc1	0	0	0	0
Cc1ccc(C(=O)N2CCC[C@@H]2C(=O)N2CCC[C@@H]2C(=O)NCc2ccccc2)cc1C	0	-	0	-
CCN(CC)c1ccc(C2C(C(=O)OC(C)C)C(=O)CC(C)(O)C2C(=O)OC(C)C)cc1 (stereo not drawn)	0	75	0	0
O=C(Nc1ccc(Br)cc1)c1cccc(-n2cnnn2)c1	0	0	0	0
O=C(Nc1cc(S(=O)(=O)N2CCOCC2)ccc1N1CCCCC1)c1cc(-c2ccccn2)nc2ccccc12	0	64.0	0	0
Cc1cc(NCCCCCCCNc2cc(C)nc3cc([N+](=O)[O-])ccc23)c2ccc([N+](=O)[O-])cc2n1	108	0	+	46
COC(=O)c1cc2c(c3c4cc(F)ccc4n(S(=O)(=O)c4ccc(C)cc4)c13)C(=O)N(C)C2	0	-	0	-
CCOc1ccc(S(=O)(=O)N(C)CCO)cc1-c1nc2c(C(C)(C)C)nn(C)c2c(=O)[nH]1	0	56	0	0
O=C(Nc1nc(-c2ccccn2)cs1)c1cccc(-n2cnnn2)c1	0	67.8	0	0
c1ccc(-c2nc3ccccn3c2NC2CCCC2)nc1	0	0	0	39
CCOc1ccc2[nH]c(=O)c(CN(Cc3nnnn3Cc3ccco3)C3CCCCC3)cc2c1	0	59	0	0
COc1ccc(NC(=O)c2cc(-c3ccncc3)nc3ccccc23)c(OC)c1	0	0	0	0
C=CCNC(=O)CN1C(=O)CSc2ccc(S(=O)(=O)N3CCOCC3)cc21	0	0	0	0
COc1ccc(-c2cc(C(=O)Nc3ccc(C(N)=O)cc3)c3ccccc3n2)cc1OC	0	0	0	-
Cc1cccc(N2NC(=O)/C(=C/c3ccc(-c4ccc(Cl)c(C(=O)O)c4)o3)C2=O)c1	0	0	0	0
CC(C)CNC(=O)C1(C)CCCN1C(=O)c1ccc2c(c1)CCO2 (stereo not drawn)	0	0	0	0
Nc1ccccc1C(=O)NNC(=O)C(=O)/C=C(\O)c1ccccc1	0	0	0	47
COc1cccc(Nc2nc(-c3sc(NC(=O)c4ccco4)nc3C)cs2)c1	0	50	0	0
COC(=O)c1ccc(N)c(N=CC2=C(O)CC(C)(C)CC2=O)c1	0	58.1	0	-
CC1CCN(C(=O)CN2c3cccc4cccc(c34)S2(=O)=O)CC1	0	0	0	46
CCc1cccc(NC(=O)COC(=O)C2COc3ccccc3O2)c1 (stereo not drawn)	0	0	0	0
COc1ccc2[nH]c(=O)c(CN(CC3CCCO3)S(=O)(=O)c3ccccc3)cc2c1 (stereo not drawn)	0	0	0	0
O=C(O)c1cc(-c2ccc(/C=C3\NC(=O)N(c4ccccc4)C3=O)o2)ccc1Cl	0	0	0	43
SMILES	ASAP1 GAP inh	Cardio protect	ARFGAP1 inh	Neddylation inh
Cc1ccc(Cc2c(-c3cccc(Br)c3)nc3c4ccccc4ccn23)cc1	0	-	0	-
COc1cccc(-c2cnc3c(NC=O)cc(-c4cc(C)c(O)c(C)c4)cn23)c1	0	67	0	0
CCOCCCNC(=O)C(NC(=O)c1ccccc1O)c1ccc(Cl)cc1 (stereo not drawn)	-	0	-	43.1
COc1ccc(-c2cc(C(=O)NC(C)c3ccccn3)c3ccccc3n2)cc1OC (stereo not drawn)	0	55	0	0
Oc1c(Br)cc(Cl)cc1C=Nc1ccccc1Br	0	72	0	0
CC(C)Cn1c(=O)c(C(=O)NCc2ccccn2)c(O)c2ccccc21	0	56.2	0	0
Cc1c(C2Nc3ccccc3C(=O)N2O)cnn1C (stereo not drawn)	0	52.3	0	0
